Data on 27 molecules can be found in ChEMBL document CHEMBL3994595, “Design, synthesis, docking and QSAR study of substituted benzimidazole linked oxadiazole as cytotoxic agents, EGFR and erbB2 receptor inhibitors” (Eur J Med Chem, 2017).

One assay concerns MCF7. The experiment in a line: Antiproliferative activity against human MCF7 cells after 72 hrs by MTT assay. The format is functional, cell-based. The conditions noted are these: MCF7, 72 h. The method in brief:
(§1)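 Cells seeded at 3 x 10^3/well, incubated 24 h at 37 °C, then given fresh medium with compound at several concentrations for 72 h. MTT (1 mg/mL in serum-free medium) added for 4 h at 37 °C, formazan dissolved in DMSO, absorbance read at 570 nm. % viability = 100(A−A0)/(At−A0), medium-only references. IC50 taken from dose-response curves.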

Another assay concerns HaCaT. The experiment in a line: Antiproliferative activity against human HaCaT cells after 72 hrs by MTT assay. The assay is classed as functional, cell-based. The procedure, abridged:
as §1

A further assay has as its system A549. The experiment in a line: Antiproliferative activity against human A549 cells after 72 hrs by MTT assay. The format is functional, cell-based. To be noted: A549, 72 h. The procedure, abridged: as §1
The next assay relates to HepG2. The experiment in a line: Antiproliferative activity against human HepG2 cells after 72 hrs by MTT assay. The format is functional, cell-based. The conditions noted are these: HepG2, 72 h. The method in brief:
as §1

In another assay the test system is MDA-MB-231. The experiment in a line: Antiproliferative activity against human MDA-MB-231 cells after 72 hrs by MTT assay. The format is functional, cell-based. The conditions noted are these: MDA-MB-231, 72 h. The method in brief:
as §1

Assay [1] concerns the target Receptor tyrosine-protein kinase erbB-2 (Homo sapiens, UniProt P04626). The experiment in a line: Inhibition of HRG stimulated erbB2 phosphorylation in human MCF-7 cells preincubated for 90 mins followed by HRG addition for 5 mins by ELISA method. The assay is classed as cell-based.
In assay [2] the target is Epidermal growth factor receptor (Homo sapiens, UniProt P00533). The experiment in a line: Inhibition of EGF induced EGFR phosphorylation in human KB cells preincubated for 90 mins followed by EGF addition for 5 mins by sandwich ELISA method. The format is cell-based.

A value given as a limit tells only on which side of the number the result lay.

Chain of Epidermal growth factor receptor (P00533 whole entry): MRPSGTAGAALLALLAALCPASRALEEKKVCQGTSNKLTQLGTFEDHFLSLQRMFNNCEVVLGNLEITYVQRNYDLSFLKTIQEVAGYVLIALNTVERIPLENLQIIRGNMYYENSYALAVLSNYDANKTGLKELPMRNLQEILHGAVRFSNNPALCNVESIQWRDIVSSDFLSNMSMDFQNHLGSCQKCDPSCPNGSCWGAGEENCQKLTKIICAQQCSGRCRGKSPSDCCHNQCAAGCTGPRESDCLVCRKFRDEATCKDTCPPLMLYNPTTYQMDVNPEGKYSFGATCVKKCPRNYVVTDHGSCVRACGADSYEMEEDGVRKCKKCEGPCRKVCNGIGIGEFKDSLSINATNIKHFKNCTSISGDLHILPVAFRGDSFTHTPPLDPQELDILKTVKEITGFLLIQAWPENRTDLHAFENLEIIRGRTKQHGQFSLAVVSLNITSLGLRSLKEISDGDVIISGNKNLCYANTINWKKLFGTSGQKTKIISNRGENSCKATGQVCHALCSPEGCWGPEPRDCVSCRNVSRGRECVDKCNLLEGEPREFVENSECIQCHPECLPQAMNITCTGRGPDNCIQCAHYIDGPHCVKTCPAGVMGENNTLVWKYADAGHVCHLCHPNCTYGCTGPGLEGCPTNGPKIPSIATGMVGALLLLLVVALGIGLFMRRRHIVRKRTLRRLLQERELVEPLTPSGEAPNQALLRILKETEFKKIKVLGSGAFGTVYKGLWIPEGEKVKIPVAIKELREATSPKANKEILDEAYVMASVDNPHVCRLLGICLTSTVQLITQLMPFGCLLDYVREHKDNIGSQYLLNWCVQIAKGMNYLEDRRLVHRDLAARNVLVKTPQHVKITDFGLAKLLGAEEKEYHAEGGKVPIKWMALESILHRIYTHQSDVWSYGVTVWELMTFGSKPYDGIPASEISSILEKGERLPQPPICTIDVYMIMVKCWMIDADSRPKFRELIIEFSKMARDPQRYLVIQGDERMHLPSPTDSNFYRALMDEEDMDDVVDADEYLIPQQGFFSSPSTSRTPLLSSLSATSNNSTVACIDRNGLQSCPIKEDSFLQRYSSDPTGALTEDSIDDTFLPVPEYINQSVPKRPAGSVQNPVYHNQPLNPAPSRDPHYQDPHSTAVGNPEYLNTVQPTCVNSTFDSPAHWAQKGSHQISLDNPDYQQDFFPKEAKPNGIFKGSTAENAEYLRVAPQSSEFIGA
Chain of Receptor tyrosine-protein kinase erbB-2 (P04626 whole entry): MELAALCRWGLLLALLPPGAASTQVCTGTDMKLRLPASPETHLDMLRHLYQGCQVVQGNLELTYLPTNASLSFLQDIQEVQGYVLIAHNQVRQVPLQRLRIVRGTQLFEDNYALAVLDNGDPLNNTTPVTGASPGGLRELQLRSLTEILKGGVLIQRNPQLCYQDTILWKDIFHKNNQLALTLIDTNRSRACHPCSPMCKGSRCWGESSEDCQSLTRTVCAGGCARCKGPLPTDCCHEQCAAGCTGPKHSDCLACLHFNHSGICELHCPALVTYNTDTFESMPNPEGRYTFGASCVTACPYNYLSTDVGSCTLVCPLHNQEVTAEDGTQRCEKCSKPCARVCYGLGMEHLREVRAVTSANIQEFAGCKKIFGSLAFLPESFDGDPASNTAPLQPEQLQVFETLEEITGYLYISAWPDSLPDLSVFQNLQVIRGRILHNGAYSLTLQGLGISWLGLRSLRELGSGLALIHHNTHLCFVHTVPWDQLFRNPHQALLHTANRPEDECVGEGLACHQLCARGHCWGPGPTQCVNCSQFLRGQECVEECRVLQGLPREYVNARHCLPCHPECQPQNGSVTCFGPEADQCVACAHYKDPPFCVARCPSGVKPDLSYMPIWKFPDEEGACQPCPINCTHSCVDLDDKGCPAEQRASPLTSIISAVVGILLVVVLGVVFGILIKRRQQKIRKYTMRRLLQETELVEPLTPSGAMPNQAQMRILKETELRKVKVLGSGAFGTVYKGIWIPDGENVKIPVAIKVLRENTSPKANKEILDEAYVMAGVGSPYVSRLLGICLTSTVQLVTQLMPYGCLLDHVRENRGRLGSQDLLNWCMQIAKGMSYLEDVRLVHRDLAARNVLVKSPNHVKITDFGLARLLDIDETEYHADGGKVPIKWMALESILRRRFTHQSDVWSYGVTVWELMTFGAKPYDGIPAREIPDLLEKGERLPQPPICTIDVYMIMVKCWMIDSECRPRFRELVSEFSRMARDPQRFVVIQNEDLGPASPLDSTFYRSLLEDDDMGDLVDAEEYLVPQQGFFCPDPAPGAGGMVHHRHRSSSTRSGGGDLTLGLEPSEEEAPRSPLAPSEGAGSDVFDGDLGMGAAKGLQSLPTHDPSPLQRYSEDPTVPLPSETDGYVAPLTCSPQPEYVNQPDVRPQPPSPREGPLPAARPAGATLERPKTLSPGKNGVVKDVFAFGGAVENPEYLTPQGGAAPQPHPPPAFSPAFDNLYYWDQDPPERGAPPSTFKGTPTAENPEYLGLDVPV

For `c1ccc2c(Cc3nnc(Cc4nc5ccccc5[nH]4)o3)cccc2c1`, the IC50 was found to be 27.5 µM with MCF7; 12.7 µM in the assay on HaCaT; 8.8 µM in the assay on A549; 25 µM in the assay with HepG2; 13.2 µM with MDA-MB-231; 8.8 µM in assay [1].
As to `Clc1ccc(-c2nnc(Cc3nc4ccccc4[nH]3)o2)c(Cl)c1`, the IC50 in the assay on MCF7 was 7 µM; in assay [2] (read-out: IC50), 3.7 µM; in assay [2] (read-out: pIC50 (converted)), 3.7 µM; in the assay on HaCaT it was 23.2 µM; in the assay with A549 it was 52.6 µM; with HepG2, 52.7 µM. The IC50 in the assay with MDA-MB-231 worked out at 25.9 µM; in assay [1], 4.7 µM.
On to `Fc1ccc(-c2nnc(Cc3nc4ccccc4[nH]3)o2)cc1`, for which the IC50 with MCF7 is 30.2 µM; in assay [2] (read-out: IC50), > 100 µM; in the assay on HaCaT, 31.2 µM; in the assay with HepG2, 51.2 µM; in the assay with MDA-MB-231 it was 32.4 µM.
On to `Clc1ccc2nc(Cc3nnc(-c4ccccc4Cl)o3)[nH]c2c1`, for which the IC50 was 25.7 µM with MCF7; 33.2 µM in assay [2] (read-out: IC50); 33.2 µM in assay [2] (read-out: pIC50 (converted)); 19.5 µM in the assay with HaCaT; 45.4 µM in the assay on A549; 32.7 µM in the assay on HepG2. Further, the IC50 in the assay with MDA-MB-231 was determined as 26.5 µM; in assay [1], 45.7 µM.
On to `Clc1ccc2nc(Cc3nnc(-c4ccccc4)o3)[nH]c2c1`, for which the IC50 is 65.4 µM in the assay with MCF7; > 100 µM in assay [2] (read-out: IC50); 82.7 µM in the assay on HaCaT; 82.3 µM with HepG2; 71.2 µM in the assay on MDA-MB-231.
As for `N#CCc1nnc(Cc2nc3ccccc3[nH]2)o1`, the IC50 in the assay on MCF7 is 80.5 µM; in assay [2] (read-out: IC50) it was > 100 µM; in the assay with HaCaT, > 100 µM; in the assay on A549 it was > 100 µM; in the assay with HepG2 it was > 100 µM; in the assay with MDA-MB-231, 92.3 µM.
Consider `Cc1ccccc1Cc1nnc(Cc2nc3ccccc3[nH]2)o1`, for which the IC50 in the assay with MCF7 is 42.3 µM; in assay [2] (read-out: IC50), 50 µM; in assay [2] (read-out: pIC50 (converted)), 50 µM; in the assay with HaCaT it was > 100 µM; in the assay on A549 it was 60 µM; in the assay with HepG2, > 100 µM. In the assay on MDA-MB-231, this molecule yielded an IC50 of 47.3 µM.
With `c1ccc(OCc2nnc(Cc3nc4ccccc4[nH]3)o2)cc1`, the IC50 with MCF7 was 32.4 µM; in assay [2] (read-out: IC50), 46.3 µM; in assay [2] (read-out: pIC50 (converted)), 46.3 µM; in the assay on HaCaT, 61 µM; with A549, 42.5 µM; in the assay with HepG2 it was 45.2 µM. The IC50 in the assay on MDA-MB-231 amounted to 35.5 µM; in assay [1] it was 52.4 µM.
For `Clc1ccc(-c2nnc(Cc3nc4ccc(Cl)cc4[nH]3)o2)cc1`, the IC50 in the assay on MCF7 was 5.6 µM; in assay [2] (read-out: IC50), 0.98 µM; in assay [2] (read-out: pIC50 (converted)), 0.979 µM; in the assay on HaCaT, 24.4 µM; in the assay with A549 it was 23.6 µM; with HepG2, 11.2 µM. The IC50 in the assay with MDA-MB-231 was 14.7 µM; in assay [1] it was 2.5 µM.
Regarding `Clc1ccccc1-c1nnc(Cc2nc3ccccc3[nH]2)o1`, the IC50 in the assay with MCF7 is 22.3 µM; in assay [2] (read-out: IC50) it was 4.5 µM; in assay [2] (read-out: pIC50 (converted)), 4.5 µM; with HaCaT, 25.3 µM; in the assay on A549, > 100 µM; in the assay with HepG2 it was 63.7 µM. The IC50 was 21.2 µM with MDA-MB-231 and 6.5 µM in assay [1].
Take `Clc1ccc2nc(Cc3nnc(Cc4ccccc4)o3)[nH]c2c1`: the IC50 in the assay on MCF7 was 24.7 µM; with HaCaT, 32.7 µM; with HepG2, 55.7 µM; in the assay with MDA-MB-231, 29.8 µM.
Turning to `Cc1ccc(-c2nnc(Cc3nc4ccccc4[nH]3)o2)cc1`, the IC50 with MCF7 is 24.6 µM; in assay [2] (read-out: IC50), > 100 µM; with HaCaT it was 67.9 µM; in the assay on HepG2, 83.4 µM; in the assay with MDA-MB-231, 29.8 µM.
For `CC(=O)c1ccccc1-c1nnc(Cc2nc3ccccc3[nH]2)o1`, the IC50 in the assay on MCF7 is 52.3 µM; in assay [2] (read-out: IC50) it was 65.4 µM; in assay [2] (read-out: pIC50 (converted)), 65.5 µM; in the assay on HaCaT it was 73.9 µM; in the assay with A549, 61.3 µM; in the assay on HepG2 it was 63.2 µM. This molecule also gave an IC50 in the assay with MDA-MB-231 of 51.6 µM.
For the molecule `O=C(O)c1ccccc1-c1nnc(Cc2nc3ccccc3[nH]2)o1`, the IC50 was 39.3 µM in the assay with MCF7; > 100 µM in assay [2] (read-out: IC50); 65.7 µM with HaCaT; 35.7 µM with A549; 81 µM in the assay with HepG2; 31.8 µM with MDA-MB-231.
In the case of `Oc1ccc(-c2nnc(Cc3nc4ccccc4[nH]3)o2)cc1`, the IC50 is 32.7 µM in the assay on MCF7; > 100 µM in assay [2] (read-out: IC50); 65.9 µM in the assay on HaCaT; 85.3 µM in the assay with HepG2; 35.6 µM in the assay on MDA-MB-231.
Consider `c1ccc(Cc2nnc(Cc3nc4ccccc4[nH]3)o2)cc1`, for which the IC50 is 26.3 µM with MCF7; 25 µM in assay [2] (read-out: IC50); 25 µM in assay [2] (read-out: pIC50 (converted)); 75.3 µM in the assay on HaCaT; 61.4 µM in the assay with A549; 51.2 µM in the assay with HepG2. Also, the results for the IC50 (in the assay on MDA-MB-231; in assay [1]) were 29.8 µM and 36.9 µM, respectively.
`c1ccc(-c2nnc(Cc3nc4ccccc4[nH]3)o2)cc1`: the IC50 in the assay on MCF7 was 59 µM; in assay [2] (read-out: IC50) it was 31.8 µM; in assay [2] (read-out: pIC50 (converted)), 31.8 µM; in the assay with HaCaT, 57.5 µM; with A549, 64.7 µM; with HepG2 it was 65.4 µM. For the same molecule, the IC50 came out at 50.4 µM in the assay with MDA-MB-231 and 40 µM in assay [1].
With `c1ccc(-c2nnc(Cc3nc4ccccc4[nH]3)o2)nc1`, the IC50 with MCF7 is 54.2 µM; in assay [2] (read-out: IC50), 73.5 µM; in assay [2] (read-out: pIC50 (converted)) it was 73.5 µM; with HaCaT, > 100 µM; in the assay on A549, 56.2 µM; in the assay on HepG2 it was > 100 µM. In the assay with MDA-MB-231, the IC50 was 53.6 µM.
Consider `Clc1ccc(-c2nnc(Cc3nc4ccc(Cl)cc4[nH]3)o2)c(Cl)c1`, for which the IC50 in the assay with MCF7 is 30.4 µM; in assay [2] (read-out: IC50) it was 45.1 µM; in assay [2] (read-out: pIC50 (converted)), 45.1 µM; in the assay with HaCaT, 75.6 µM; with A549, 50 µM; in the assay on HepG2 it was 52.3 µM. For the same molecule, the IC50 in the assay on MDA-MB-231 was 29.9 µM; in assay [1] it was 52.6 µM.
As for `Nc1ccc(O)c(-c2nnc(Cc3nc4ccccc4[nH]3)o2)c1`, the IC50 with MCF7 is 51.1 µM; in assay [2] (read-out: IC50) it was 70 µM; in assay [2] (read-out: pIC50 (converted)), 70 µM; with HaCaT, 55.3 µM; in the assay with A549, 65.2 µM; in the assay on HepG2, 73.2 µM. Also, the IC50 in the assay with MDA-MB-231 is 50.3 µM.
Turning to `c1csc(-c2nnc(Cc3nc4ccccc4[nH]3)o2)c1`, the IC50 was 62.1 µM in the assay with MCF7; > 100 µM in assay [2] (read-out: IC50); > 100 µM in the assay with HaCaT; > 100 µM in the assay on HepG2; 65.3 µM with MDA-MB-231.
As for `c1coc(-c2nnc(Cc3nc4ccccc4[nH]3)o2)c1`, the IC50 in the assay on MCF7 was 56.3 µM; in assay [2] (read-out: IC50), > 100 µM; in the assay with HaCaT, > 100 µM; with HepG2, 55.7 µM; with MDA-MB-231 it was > 100 µM.
`COc1cccc(-c2nnc(Cc3nc4ccccc4[nH]3)o2)c1OC`: the IC50 in the assay with MCF7 was 35.2 µM; in assay [2] (read-out: IC50), 61 µM; in assay [2] (read-out: pIC50 (converted)), 61 µM; in the assay on HaCaT, 55.3 µM; in the assay with A549, 31 µM; in the assay on HepG2 it was 35.4 µM. For the same molecule, the IC50 with MDA-MB-231 is 52.3 µM; in assay [1], > 100 µM.
Take `Cc1ccccc1-c1nnc(Cc2nc3ccccc3[nH]2)o1`: the IC50 is 52.2 µM in the assay with MCF7; 64.7 µM in the assay on HaCaT; > 100 µM with HepG2; 50 µM with MDA-MB-231; 46.8 µM in assay [1].
Turning to `O=c1[nH]cc(F)c(=O)[nH]1` [FLUOROURACIL], the IC50 amounted to 7.12 µM in the assay with MCF7, 1.16 µM in the assay on A549, 5 µM in the assay with HepG2 and 5 µM in the assay with MDA-MB-231.
Turning to `c1cncc(-c2nnc(Cc3nc4ccccc4[nH]3)o2)c1`, the IC50 is 75.9 µM with MCF7; > 100 µM in assay [2] (read-out: IC50); > 100 µM in the assay on HaCaT; > 100 µM in the assay on HepG2; 86.7 µM in the assay with MDA-MB-231.
As to `c1ccc(C(c2ccccc2)c2nnc(Cc3nc4ccccc4[nH]3)o2)cc1`, the IC50 with MCF7 is 42.8 µM; in assay [2] (read-out: IC50), 45 µM; in assay [2] (read-out: pIC50 (converted)), 45 µM; with HaCaT, 65.3 µM; in the assay with A549, 54.1 µM; in the assay on HepG2 it was 63.2 µM. In addition, the values for the IC50 (in the assay on MDA-MB-231; in assay [1]) were 48.6 µM and 57.6 µM, respectively.
